Data: paper PMC12716021 (Chemistry & Biodiversity, 2025)

Key:
[1] = NO scavenging activity; conditions: read-out: IC50 NO; in vitro; standard gallic acid
Summary of the method: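 Sodium nitroprusside (10 mM, in sodium phosphate buffer pH 7.4) added to test compound ([…]) or distilled water as control, then incubated at 37°C for 2 h. Griess reagent added, and A540 read. NO scavenging % = (1 − A compound/A control) × 100.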

[2] = Ferric reducing antioxidant power; conditions: read-out: IC50 FRAP; in vitro; standard gallic acid
[3] = DPPH radical scavenging activity; conditions: read-out: IC50 DPPH; in vitro; standard gallic acid

IC50 [1]: 78.5 µM
IC50 [2]: 117 µM
IC50 [3]: 105 µM
SMILES: O=C(O)c1cc(O)c(O)c(O)c1 [Gallic acid]
